Reference: ChEMBL document CHEMBL3853277, “Efficient Synthesis of Glaziovianin A Isoflavone Series from Dill and Parsley Extracts and Their in Vitro/in Vivo Antimitotic Activity” (J Nat Prod, 2016)

What was measured:
[1] = Growth inhibition of human HCT116 cells measured after 48 hrs by MTS assay; type: functional, cell-based; settings: HCT-116, 48 h
Procedure, shortened: (§1)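 Cancer lines grown in their own media with 10% FBS at 37 °C, 5% CO2; 1 × 10^4 cells/well treated 48 h at 0.01−100 μM (DMSO stocks, 0.1% DMSO control), quadruplicate wells. MTS reagent 1−4 h, absorbance 490 nm. IC50 by sigmoidal fitting; mean ± SD of three independent experiments.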

Paracentrotus lividus [2] = test: Antimitotic activity in sea urchin Paracentrotus lividus L embryo assessed as induction of cleavage alteration; type: functional
Procedure, shortened: (§2)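 Gametes collected by intracoelomic 0.5 M KCl injection; fertilized eggs (8−15 min postfertilization) exposed in seawater to 2-fold decreasing concentrations, up to 2000 embryos/mL, room temperature. Stocks 10 mM in DMSO diluted 10-fold in 96% EtOH. Cleavage alteration/arrest scored at 2.5−5.5 h; effective threshold concentration reported, duplicate measurements.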

Paracentrotus lividus [3] = test: Antimitotic activity against sea urchin Paracentrotus lividus L embryo assessed as induction of cleavage arrest; type: functional; procedure, shortened: as §2
Paracentrotus lividus [4] = test: Antimitotic activity against sea urchin Paracentrotus lividus L embryo assessed as induction of embryo spinning; type: functional
Procedure, shortened: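 Hatched free-swimming blastulae (8−9 h postfertilization) exposed to 2-fold decreasing concentrations in seawater, room temperature; DMSO stock diluted 10-fold in 96% EtOH. Observed to four-arm pluteus (34−36 h); spinning on well bottom without forward movement scored as microtubule destabilization; effective threshold concentration, duplicate measurements.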

[5] = Growth inhibition of human A549 cells by MTS assay; type: functional, cell-based; procedure, shortened: as §1
[6] = Growth inhibition of human A375 cells measured after 48 hrs by MTS assay; type: functional, cell-based; settings: A-375, 48 h; procedure, shortened: as §1
[7] = Growth inhibition of human DU145 cells measured after 48 hrs by MTS assay; type: functional, cell-based; settings: DU-145, 48 h; procedure, shortened: as §1
[8] = Growth inhibition of human PC3 cells measured after 48 hrs by MTS assay; type: functional, cell-based; settings: PC-3, 48 h; procedure, shortened: as §1
[9] = Growth inhibition of human MDA-MB-231 cells measured after 48 hrs by MTS assay; type: functional, cell-based; settings: MDA-MB-231, 48 h; procedure, shortened: as §1
[10] = Growth inhibition of human SKOV3 cells measured after 48 hrs by MTS assay; type: functional, cell-based; settings: SK-OV-3, 48 h; procedure, shortened: as §1
[11] = Growth inhibition of human PBMC cells measured after 48 hrs by MTS assay; type: cell-based
Procedure, shortened: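 PBMCs from healthy volunteers by Ficoll-Paque density separation, washed in RPMI 1640, cultured in RPMI 1640 with 10% heat-inactivated FBS at 37 °C, 5% CO2. Seeded 1 × 10^4 cells/well, treated 48 h at 0.01−100 μM, 0.1% DMSO control, quadruplicate wells; MTS read at 490 nm; IC50 by sigmoidal fitting, three experiments.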

Paracentrotus lividus [12] = test: Antimitotic activity against sea urchin Paracentrotus lividus L embryo assessed as induction of tuberculate egg formation; type: functional
Procedure, shortened: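 Fertilized eggs were exposed 8−15 min post-fertilization to 2-fold decreasing concentrations, as a monolayer of up to 2000 embryos/mL in filtered seawater at room temperature. The 10 mM DMSO stock was diluted 10-fold in 96% EtOH. Cleavage alteration or arrest was scored by light microscopy at 2.5−5.5 h post-fertilization, and the effective threshold concentration was recorded from duplicate measurements.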

Which IC50 [1] does the source give for `COc1cc2occ(-c3cc(OC)c(OC)c(OC)c3OC)c(=O)c2cc1OC` here?
The IC50 was over 10 µM.

What about the EC (Paracentrotus lividus [2]) of the same compound?
The EC was over 4 µM.

And the EC (Paracentrotus lividus [3])?
Its EC is over 4 µM.

What about the EC (Paracentrotus lividus [4]) of the same compound?
Its EC is over 4 µM.

What about the IC50 [5] of the same compound?
Its IC50 is over 10 µM.

What about the IC50 [6] of the same compound?
Its IC50 is over 10 µM.

And the IC50 [7]?
The IC50 was over 10 µM.

And the IC50 [8]?
Its IC50 is over 10 µM.

And the IC50 [9]?
Its IC50 is over 10 µM.

What about the IC50 [10] of the same compound?
Its IC50 is over 10 µM.

And the IC50 [11]?
The IC50 was over 10 µM.

With `COc1ccc(-c2coc3cc(OC)c(OC)cc3c2=O)cc1` as the compound, how does the IC50 [1] read?
The IC50 was over 10 µM.

And the EC (Paracentrotus lividus [2])?
The EC was 0.2 µM.

And the EC (Paracentrotus lividus [4])?
The EC was over 5 µM.

And the IC50 [5]?
Its IC50 is over 10 µM.

What about the IC50 [6] of the same compound?
Its IC50 is over 10 µM.

What about the IC50 [7] of the same compound?
Its IC50 is over 10 µM.

And the IC50 [8]?
Its IC50 is over 10 µM.

What about the IC50 [9] of the same compound?
Its IC50 is over 10 µM.

What about the IC50 [10] of the same compound?
The IC50 was over 10 µM.

What about the IC50 [11] of the same compound?
The IC50 was over 10 µM.

And the EC (Paracentrotus lividus [12])?
The EC was 1 µM.

What does the source list for `COc1ccc(-c2coc3cc(OC)c(OC)cc3c2=O)cc1OC`?
IC50 [1]: > 10 µM; EC (Paracentrotus lividus [2]): 4 µM; EC (Paracentrotus lividus [3]): >4 µM; EC (Paracentrotus lividus [4]): >4 µM; IC50 [5]: > 10 µM; IC50 [6]: > 10 µM; IC50 [7]: > 10 µM; IC50 [8]: > 10 µM; IC50 [9]: > 10 µM; IC50 [10]: > 10 µM; IC50 [11]: > 10 µM

For `COc1ccc(-c2coc3c(OC)c(OC)c(OC)cc3c2=O)cc1OC`, which EC (Paracentrotus lividus [2]) is on record?
Its EC is 4 µM.

What about the EC (Paracentrotus lividus [3]) of the same compound?
Its EC is over 4 µM.

And the EC (Paracentrotus lividus [4])?
The EC was over 4 µM.

With `COc1cc2occ(-c3cc(OC)c4c(c3)OCO4)c(=O)c2cc1OC` as the compound, how does the IC50 [1] read?
The IC50 was over 10 µM.

And the EC (Paracentrotus lividus [2])?
The EC was 0.1 µM.

And the EC (Paracentrotus lividus [4])?
Its EC is over 5 µM.

And the IC50 [5]?
The IC50 was over 10 µM.

And the IC50 [6]?
Its IC50 is 6.1 µM.

And the IC50 [7]?
Its IC50 is over 10 µM.

What about the IC50 [8] of the same compound?
The IC50 was over 10 µM.

And the IC50 [9]?
Its IC50 is over 10 µM.

What about the IC50 [10] of the same compound?
Its IC50 is over 10 µM.

And the IC50 [11]?
Its IC50 is over 10 µM.

And the EC (Paracentrotus lividus [12])?
Its EC is 1 µM.

For `COc1ccc(-c2coc3c(OC)c4c(c(OC)c3c2=O)OCO4)cc1OC`, which IC50 [1] is on record?
The IC50 was over 10 µM.

And the EC (Paracentrotus lividus [2])?
The EC was over 4 µM.

And the EC (Paracentrotus lividus [3])?
Its EC is over 4 µM.

And the EC (Paracentrotus lividus [4])?
The EC was over 4 µM.

What about the IC50 [5] of the same compound?
Its IC50 is over 10 µM.

What about the IC50 [6] of the same compound?
The IC50 was over 10 µM.

And the IC50 [7]?
The IC50 was over 10 µM.

And the IC50 [8]?
The IC50 was over 10 µM.

And the IC50 [9]?
Its IC50 is over 10 µM.

What about the IC50 [10] of the same compound?
Its IC50 is over 10 µM.

What about the IC50 [11] of the same compound?
The IC50 was over 10 µM.

What does the source list for `COc1cc2occ(-c3cc(OC)c(OC)c(OC)c3)c(=O)c2cc1OC`?
IC50 [1]: 2.8 µM; EC (Paracentrotus lividus [2]): 0.2 µM; EC (Paracentrotus lividus [4]): >5 µM; IC50 [5]: > 10 µM; IC50 [6]: 3.2 µM; IC50 [7]: 4.9 µM; IC50 [8]: 5.1 µM; IC50 [9]: > 10 µM; IC50 [10]: 4.3 µM; IC50 [11]: > 10 µM; EC (Paracentrotus lividus [12]): 1 µM

Which IC50 [1] does the source give for `COc1cc2occ(-c3cc4c(c(OC)c3OC)OCO4)c(=O)c2cc1OC` here?
The IC50 was 3.4 µM.

And the EC (Paracentrotus lividus [2])?
The EC was 0.5 µM.

What about the EC (Paracentrotus lividus [4]) of the same compound?
The EC was over 5 µM.

What about the IC50 [5] of the same compound?
The IC50 was over 10 µM.

And the IC50 [6]?
Its IC50 is 1.7 µM.

What about the IC50 [7] of the same compound?
Its IC50 is 6.4 µM.

And the IC50 [8]?
Its IC50 is 7.3 µM.

What about the IC50 [9] of the same compound?
The IC50 was 7.1 µM.

What about the IC50 [10] of the same compound?
The IC50 was over 10 µM.

And the IC50 [11]?
The IC50 was over 10 µM.

And the EC (Paracentrotus lividus [12])?
The EC was 5 µM.

Which IC50 [1] does the source give for `COc1cccc(-c2coc3cc(OC)c(OC)cc3c2=O)c1` here?
The IC50 was over 10 µM.

What about the EC (Paracentrotus lividus [2]) of the same compound?
The EC was 2 µM.

What about the EC (Paracentrotus lividus [3]) of the same compound?
Its EC is over 4 µM.

And the EC (Paracentrotus lividus [4])?
The EC was over 5 µM.

And the IC50 [5]?
Its IC50 is over 10 µM.

What about the IC50 [6] of the same compound?
The IC50 was over 10 µM.

What about the IC50 [7] of the same compound?
Its IC50 is over 10 µM.

What about the IC50 [8] of the same compound?
Its IC50 is over 10 µM.

What about the IC50 [9] of the same compound?
The IC50 was over 10 µM.

And the IC50 [10]?
The IC50 was over 10 µM.

What about the IC50 [11] of the same compound?
The IC50 was over 10 µM.

For `COc1ccc(-c2coc3cc(OC)c(O)cc3c2=O)cc1`, which EC (Paracentrotus lividus [2]) is on record?
Its EC is 1 µM.

What about the EC (Paracentrotus lividus [4]) of the same compound?
The EC was over 5 µM.

And the EC (Paracentrotus lividus [12])?
The EC was 4 µM.

With `COc1ccc(-c2coc3cc(OC)c(OC)c(OC)c3c2=O)cc1` as the compound, how does the EC (Paracentrotus lividus [2]) read?
The EC was over 4 µM.

And the EC (Paracentrotus lividus [3])?
Its EC is over 4 µM.

What about the EC (Paracentrotus lividus [4]) of the same compound?
Its EC is over 4 µM.

Which IC50 [1] does the source give for `COc1ccc(/C=C\c2cc(OC)c(OC)c(OC)c2)cc1OP(=O)([O-])[O-].[Na+].[Na+]` [FOSBRETABULIN DISODIUM] here?
Its IC50 is 0.0016 µM.

And the EC (Paracentrotus lividus [2])?
The EC was 0.005 µM.

What about the EC (Paracentrotus lividus [3]) of the same compound?
The EC was 0.01 µM.

What about the EC (Paracentrotus lividus [4]) of the same compound?
The EC was 0.05 µM.

What about the IC50 [5] of the same compound?
The IC50 was 0.0234 µM.

What about the IC50 [6] of the same compound?
The IC50 was 0.0016 µM.

And the IC50 [7]?
The IC50 was 0.0014 µM.

What about the IC50 [8] of the same compound?
The IC50 was 0.0062 µM.

What about the IC50 [9] of the same compound?
Its IC50 is 0.0028 µM.

And the IC50 [10]?
Its IC50 is 0.0077 µM.

And the IC50 [11]?
Its IC50 is 0.17 µM.

With `COc1cc2occ(-c3cc(OC)c4c(c3OC)OCO4)c(=O)c2cc1OC` [GLAZIOVIANIN A] as the compound, how does the IC50 [1] read?
The IC50 was 0.69 µM.

And the EC (Paracentrotus lividus [2])?
Its EC is 0.05 µM.

And the EC (Paracentrotus lividus [3])?
Its EC is 0.5 µM.

What about the EC (Paracentrotus lividus [4]) of the same compound?
Its EC is 4 µM.

And the IC50 [5]?
The IC50 was 1.1 µM.

And the IC50 [6]?
Its IC50 is 0.27 µM.

And the IC50 [7]?
Its IC50 is 0.87 µM.

And the IC50 [8]?
Its IC50 is 0.83 µM.

And the IC50 [9]?
Its IC50 is 2.2 µM.

And the IC50 [10]?
Its IC50 is 0.43 µM.

And the IC50 [11]?
Its IC50 is over 10 µM.
